pIC50: −log10 of the molar value.

Series [1] in a line: Stability of the compound in methanol/HEPES buffer at pH 7.8 at 40 degC for 24 hrs by HPLC analysis. It is filed as physicochemical. The conditions noted are these: read-out: Stability. An outline of the steps:
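Compound dilutions incubated for 24 h in methanol with 10 mM HEPES buffer (pH 7.8) at 25 °C and 40 °C. HPLC analysis was done at 0 and 24 h to give the percentage of intact compound remaining.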

A short description of series [2]: in vitro. To be noted: mouse, J774.1 cells.
In series [3] the target is Outer membrane protein MIP (Legionella pneumophila, UniProt Q70YI1).
Series [4] can be described thus: Metabolic stability in mouse J774.1 cells at 37 degC after 1 hr by HPLC analysis. The series is classed as ADME, cell-based. The conditions noted are these: read-out: Stability. A digest of the protocol: (§1)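 Compound incubated with J774.1 murine macrophages in RPMI medium at 37 °C, sampled at 0, 1 and 24 h, and the remaining compound quantified by HPLC.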
Series [5] in a line: Metabolic stability in mouse J774.1 cells at 37 degC after 24 hrs by HPLC analysis. It is filed as ADME, cell-based. To be noted: read-out: Stability. An outline of the steps: as §1
Series [6] is described as follows: Stability in human plasma after 1 hr by HPLC analysis. It is filed as ADME, cell-free. An outline of the steps: (§2)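 Compound incubated in human plasma and sampled at 1, 4 and 24 h. The decrease in compound concentration was followed by HPLC.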
Series [7] in a line: Stability in human plasma after 4 hrs by HPLC analysis. The series is classed as ADME, cell-free. An outline of the steps:
as §2

A short description of series [8]: Stability in human plasma after 24 hrs by HPLC analysis. The series is classed as ADME, cell-free. An outline of the steps:
as §2

Sequence of Outer membrane protein MIP (Q70YI1 21-233 limits assumed): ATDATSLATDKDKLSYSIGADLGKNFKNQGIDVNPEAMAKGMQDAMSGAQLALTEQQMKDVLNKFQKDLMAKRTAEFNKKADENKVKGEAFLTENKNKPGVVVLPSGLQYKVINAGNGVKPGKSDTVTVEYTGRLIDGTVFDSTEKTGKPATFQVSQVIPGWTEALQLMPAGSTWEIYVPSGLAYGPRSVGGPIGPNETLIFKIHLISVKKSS

`COc1cc(CCCOC(=O)[C@@H]2CCCCN2S(=O)(=O)Cc2ccccc2)cc(OC)c1OC`: the remaining at 24 h in series [1] was found to be 99%.

As a reminder, the IC50 is the concentration at which inhibition is half-maximal. A higher IC50 goes with weaker potency in that assay. Broadly, the pIC50 is the negative decadic logarithm of the IC50, by convention in mol/L. Lower therefore signals a large IC50. For the compound `COc1cc(C(=O)NC[C@H](C)OC(=O)[C@@H]2CCCCN2S(=O)(=O)Cc2ccccc2)cc(OC)c1OC`, the IC50 at 24 h in series [2] was over 100 µM. The pIC50 in series [3] was 5.66.

As for `COCCOc1cc(OCCOC)cc(C(=O)OCCOC(=O)[C@@H]2CCCCN2S(=O)(=O)Cc2ccccc2)c1`, in series [4], the remaining at 1 h was found to be 98%. In addition, in series [2], the IC50 at 24 h was over 80 µM. In series [3], this compound showed a pIC50 of 5.07. The results for the remaining at 24 h in series [5] and in series [1] were 59% and 85%, respectively.

`C[C@@H](CNC(=O)c1cccnc1)OC(=O)[C@@H]1CCCCN1S(=O)(=O)Cc1ccccc1`: in series [4], the remaining at 1 h was determined as 95%. The IC50 at 24 h in series [2] was over 100 µM. The pIC50 in series [3] is 5.46. The remaining at 24 h in series [5] was 97%; in series [1], over 95%.

As for `O=C(NCCOC(=O)[C@@H]1CCCCN1S(=O)(=O)Cc1ccccc1)c1cccnc1`, the figures for the Stability in series [6], in series [7] and in series [8] were 5%, 20% and 50%, respectively. Moreover, the remaining at 1 h in series [4] amounted to 82%. Further, the IC50 at 24 h in series [2] was over 100 µM. The compound further showed a pIC50 in series [3] of 4.94. The remaining at 24 h in series [5] was 81%.

In series [2], `O=C(OCCCc1cccnc1)[C@@H]1CCCCN1S(=O)(=O)Cc1cccc([N+](=O)[O-])c1` yielded an IC50 at 24 h of 48.2 µM. Besides, the pIC50 in series [3] is 5.10.

As for `O=C(OCCOc1cccnc1)[C@@H]1CCCCN1S(=O)(=O)Cc1ccccc1`, the remaining at 1 h in series [4] was determined as 88%. The compound further returned an IC50 at 24 h in series [2] of over 100 µM. Besides, the negative-log IC50 (pIC50) in series [3] was 5.11. The remaining at 24 h in series [5] is 77%; in series [1], over 95%.

In series [2], `O=C(OCCCc1cccnc1)[C@@H]1CCCCN1S(=O)(=O)Cc1ccccc1` displayed an IC50 at 24 h of over 100 µM. The compound further had a negative-log IC50 (pIC50) in series [3] of 5.24. The remaining at 24 h in series [1] was 99%.

In series [2], `O=C(C(=O)N1CCCC[C@H]1C(=O)OCCCc1cccnc1)c1ccccc1` registered an IC50 at 24 h of 88.1 µM. Further, in series [3], the pIC50 is 3.85.

As for `O=C(OCCOC(=O)[C@@H]1CCCCN1S(=O)(=O)Cc1ccccc1)c1cccnc1`, the remaining at 1 h in series [4] came to 82%. Moreover, the IC50 at 24 h in series [2] is over 100 µM. For the same compound, the pIC50 in series [3] is 5.59. Moreover, the remaining at 24 h in series [5] was determined as 50%; in series [1], 40%.

With `O=C(OCCCc1cccnc1)[C@@H]1CCCCN1S(=O)(=O)Cc1ccc(F)cc1`, the IC50 at 24 h in series [2] is over 100 µM. This compound had a pIC50 in series [3] of 5.24. Besides, the remaining at 24 h in series [1] was over 95%.

In the case of `O=C(OCCCc1cccnc1)[C@@H]1CCCCN1S(=O)(=O)Cc1ccc(Cl)cc1`, the IC50 at 24 h in series [2] was 33.6 µM. This compound also had a pIC50 in series [3] of 5.62.

Turning to `COc1cc(C(=O)NCCOC(=O)[C@@H]2CCCCN2S(=O)(=O)Cc2ccccc2)ccc1O`, the IC50 at 24 h in series [2] is over 100 µM. The compound also had a pIC50 in series [3] of 5.49.

Consider `COCCOc1cc(OCCOC)cc(C(=O)NCCOC(=O)[C@@H]2CCCCN2S(=O)(=O)Cc2ccccc2)c1`, for which the IC50 at 24 h in series [2] is over 100 µM. Moreover, in series [3], the pIC50 is 5.25. For the same compound, in series [1], the remaining at 24 h is over 95%.

For `O=C(OCCCc1cccnc1)[C@@H]1CCCCN1S(=O)(=O)Cc1cccc(Cl)c1`, half-maximal inhibition in series [2] (IC50 at 24 h) was put at 43.3 µM. Moreover, in series [3], the pIC50 was 5.12.

In turn, `CC(C)NC(=O)[C@@H]1CCCCN1S(=O)(=O)Cc1ccccc1` registered an IC50 at 24 h in series [2] of over 100 µM. Further, the pIC50 in series [3] was under 4.00. Further, the remaining at 24 h in series [1] was over 95%.

On to `O=C(OCCCc1cccnc1)C1CCCCN1S(=O)(=O)Cc1ccccc1` (racemic), for which the IC50 at 24 h in series [2] was over 100 µM. In series [3], this compound gave a pIC50 of 4.97.

Regarding `O=C(OCCO)C1CCCCN1S(=O)(=O)Cc1ccccc1` (racemic), the remaining at 1 h in series [4] was determined as 95%. In addition, in series [2], the IC50 at 24 h is over 100 µM. Further, the pIC50 in series [3] is 4.03. Also, the remaining at 24 h in series [5] is 86%; in series [1], over 95%.

In series [2], `O=C(OCCCc1cccnc1)C1CCCCN1S(=O)(=O)Cc1cccc([N+](=O)[O-])c1` (racemic) came in with a concentration for half-maximal inhibition (IC50) at 24 h of 46.7 µM. For the same compound, in series [3], the negative logarithm of the IC50 (pIC50) is 5.06.

In turn, `Nc1cccc(CS(=O)(=O)N2CCCCC2C(=O)OCCCc2cccnc2)c1` (racemic) gave an IC50 at 24 h in series [2] of 62.3 µM. In addition, in series [3], the pIC50 is under 4.00.

In turn, `O=C(OCCCc1cccnc1)C1CCCCN1C(=O)COc1ccc(Cl)cc1` (racemic) showed an IC50 at 24 h in series [2] of 50.9 µM. The compound further gave a pIC50 in series [3] of 4.05.

For the compound `O=C(OCCCc1cccnc1)C1CCCCN1S(=O)(=O)Cc1ccc([N+](=O)[O-])cc1` (racemic), the IC50 at 24 h in series [2] is 56.7 µM. Moreover, the pIC50 in series [3] is 5.41.

For `CC(C)OC(=O)C1CCCCN1S(=O)(=O)Cc1ccccc1` (racemic), the IC50 at 24 h in series [2] was over 100 µM. The compound further had a pIC50 in series [3] of 4.10. For the same compound, in series [1], the remaining at 24 h was over 95%.

The compound `CC(C)Nc1ccc(CS(=O)(=O)N2CCCCC2C(=O)OCCCc2cccnc2)cc1` (racemic) came in with an IC50 at 24 h in series [2] of 44.3 µM. In series [3], this compound had a pIC50 of 4.35.

In series [2], `CC(C)Nc1cccc(CS(=O)(=O)N2CCCCC2C(=O)OCCCc2cccnc2)c1` (racemic) returned a half-maximal inhibitory concentration (IC50) at 24 h of 57.4 µM. The same compound gave a pIC50 in series [3] of 4.38.

The compound `Nc1ccc(CS(=O)(=O)N2CCCCC2C(=O)OCCCc2cccnc2)cc1` (racemic) returned an IC50 at 24 h in series [2] of over 100 µM. Besides, the negative-log IC50 (pIC50) in series [3] is 4.67.

`C[C@H](CNC(=O)c1cccnc1)OC(=O)[C@@H]1CCCCN1S(=O)(=O)Cc1ccccc1` (single isomer, unassigned) gave an IC50 at 24 h in series [2] of over 100 µM. In series [3], this compound gave a pIC50 of 4.94.

These data come from ChEMBL document CHEMBL3864131, “Development, synthesis and structure-activity-relationships of inhibitors of the macrophage infectivity potentiator (Mip) proteins of Legionella pneumophila and Burkholderia pseudomallei” (Bioorg Med Chem, 2016).
